Among the data in ChEMBL document CHEMBL1126824, “Discovery of a novel class of potent HIV-1 protease inhibitors containing the (R)-(hydroxyethyl)urea isostere” (J Med Chem, 1993) are IC50, inhibition and TD50 values, retold here.

Structures are written as SMILES.

What is called IC50 is the concentration at which inhibition is half-maximal. As a reminder, the inhibition is the percentage by which the read-out fell short of the control.

The target of assay [1] is T1, Human immunodeficiency virus type 1 protease (Human immunodeficiency virus 1, UniProt Q72874). Put plainly: Inhibition of HIV-1 Protease. The method, boiled down: (§1)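 Continuous fluorometric HIV-1 protease assay. Substrate 2-(aminobenzoyl)-Thr-Ile-Nle-Phe(p-NO₂)-Gln-ArgNH₂ (Km = 37 μM). MVT-101 (Ac-Thr-Ile-Nle[CH₂NH]Nle-Gln-ArgNH₂) served as positive control. IC₅₀ values were determined from inhibition of substrate cleavage; compounds giving under 50% inhibition at 10 μM were flagged.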

Assay [2] deals with Human immunodeficiency virus type 1 protease (Human immunodeficiency virus 1) (UniProt Q72874). Put plainly: Inhibition of HIV-1 Protease. Details: concentration or dose not given beside the values. Conditions: concentration not given here. An outline of the steps:
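Continuous fluorometric cleavage of 2-(aminobenzoyl)-Thr-Ile-Nle-Phe(p-NO2)-Gln-ArgNH2 (Km = 37 μM); IC50 determined, with MVT-101 (Ac-Thr-Ile-Nle[CH2NH]Nle-Gln-ArgNH2) as positive control.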

For assay [3], the target named is T1, Human immunodeficiency virus type 1 protease. Put plainly: Compounds were tested for their concentration to inhibit the HIV-1 Protease. The method, boiled down: as §1
The subject of another assay is CEM (Homo sapiens). Put plainly: Toxic dose required for 50% in uninfected cells.

With `CC(C)CN(C[C@H](O)[C@H](Cc1ccccc1)NC(=O)[C@H](CC(N)=O)NC(=O)c1ccc2ccccc2n1)C(=O)NC(C)(C)C`, 10000 nM corresponded to half-maximal inhibition in assay [1] (IC50).

`CC(C)(C)NC(=O)N(CC1CCCCC1)C[C@@H](O)[C@H](Cc1ccccc1)NC(=O)[C@H](CC(N)=O)NC(=O)OCc1ccccc1` displayed an IC50 in assay [1] of 29 nM.

`CNC(=O)N(CC(C)C)C[C@H](O)[C@H](Cc1ccccc1)NC(=O)[C@H](CC(N)=O)NC(=O)OCc1ccccc1`: the inhibition in assay [2] is < 50%.

`CNC(=O)N(CC(C)C)C[C@@H](O)[C@H](Cc1ccccc1)NC(=O)[C@H](CC(N)=O)NC(=O)OCc1ccccc1` came in with an IC50 in assay [3] of 1500 nM.

For `CC(C)CN(C[C@H](O)[C@H](Cc1ccccc1)NC(=O)[C@H](CC(N)=O)NC(=O)OCc1ccccc1)C(=O)NC(C)(C)C`, the IC50 in assay [1] amounted to 54000 nM.

In assay [1], `C[C@H](c1ccccc1)N(C[C@@H](O)[C@H](Cc1ccccc1)NC(=O)[C@H](CC(N)=O)NC(=O)OCc1ccccc1)C(=O)NC(C)(C)C` showed an IC50 of 6500 nM.

`CC(C)CN(C[C@@H](O)[C@H](Cc1ccccc1)NC(=O)[C@H](CC(N)=O)NC(=O)OCc1ccccc1)C(=O)NC(C)C` registered an IC50 in assay [1] of 260 nM.

Take `CCNC(=O)N(CC(C)C)C[C@@H](O)[C@H](Cc1ccccc1)NC(=O)[C@H](CC(N)=O)NC(=O)OCc1ccccc1`: in assay [1], half-maximal inhibition (IC50) was put at 330 nM.

`CC(C)(C)NC(=O)N(Cc1ccncc1)C[C@@H](O)[C@H](Cc1ccccc1)NC(=O)[C@H](CC(N)=O)NC(=O)c1ccc2ccccc2n1` came in with an IC50 in assay [1] of 19 nM. In addition, the TD50 in the assay with CEM (Homo sapiens) worked out at 300 µM.

Regarding `CC(C)(C)NC(=O)N(CC1CCCCC1)C[C@@H](O)[C@H](Cc1ccccc1)NC(=O)[C@H](CC(N)=O)NC(=O)c1ccc2ccccc2n1`, the IC50 in assay [1] was found to be 5 nM.

Regarding `CCCCNC(=O)N(CC(C)C)C[C@@H](O)[C@H](Cc1ccccc1)NC(=O)[C@H](CC(N)=O)NC(=O)OCc1ccccc1`, it took 940 nM to reach half-maximal inhibition in assay [1] (IC50).

The compound `CC(C)CCN(C[C@@H](O)[C@H](Cc1ccccc1)NC(=O)[C@H](CC(N)=O)NC(=O)c1ccc2ccccc2n1)C(=O)NC(C)(C)C` gave an IC50 in assay [1] of 3 nM. In addition, the TD50 in the assay with CEM (Homo sapiens) is 50 µM.

In turn, `CC(C)CCN(C[C@@H](O)[C@H](Cc1ccccc1)NC(=O)[C@H](CC(N)=O)NC(=O)OCc1ccccc1)C(=O)NC(C)(C)C` came in with an IC50 in assay [1] of 13 nM.

Turning to `CCCCNC(=O)N(C)C[C@@H](O)[C@H](Cc1ccccc1)NC(=O)[C@H](CC(N)=O)NC(=O)OCc1ccccc1`, the inhibition in assay [2] is < 50%.

With `CC(C)CN(C[C@@H](O)[C@H](Cc1ccccc1)NC(=O)[C@H](CC(N)=O)NC(=O)c1ccc2ccccc2n1)C(=O)NC(C)(C)C` [TELINAVIR], 6 nM corresponded to half-maximal inhibition in assay [1] (IC50). Also, the TD50 in the assay with CEM (Homo sapiens) turned out to be 50 µM.

`CCCNC(=O)N(CC(C)C)C[C@@H](O)[C@H](Cc1ccccc1)NC(=O)[C@H](CC(N)=O)NC(=O)OCc1ccccc1` registered an IC50 in assay [1] of 518 nM.

As for `CCCCNC(=O)N(C)C[C@H](O)[C@H](Cc1ccccc1)NC(=O)[C@H](CC(N)=O)NC(=O)OCc1ccccc1`, the inhibition in assay [2] is < 50%.

`CCCC[C@@H](CN[C@@H](CCCC)C(=O)N[C@@H](CCC(N)=O)C(=O)N[C@@H](CCCNC(=N)N)C(N)=O)NC(=O)[C@@H](NC(=O)[C@@H](NC(C)=O)[C@@H](C)O)[C@@H](C)CC` yielded an IC50 in assay [1] of 1900 nM.

In assay [1], `CCCCNC(=O)N(CC(C)C)C[C@@H](O)[C@H](Cc1ccccc1)NC(=O)[C@H](CC(N)=O)NC(=O)c1ccc2ccccc2n1` returned an IC50 of 126 nM.

`CC(C)(C)NC(=O)N(Cc1ccncc1)C[C@@H](O)[C@H](Cc1ccccc1)NC(=O)[C@H](CC(N)=O)NC(=O)OCc1ccccc1` came in with an IC50 in assay [1] of 105 nM.

`CC(C)(C)NC(=O)N(Cc1ccccc1)C[C@@H](O)[C@H](Cc1ccccc1)NC(=O)[C@H](CC(N)=O)NC(=O)OCc1ccccc1`: half-maximal inhibition in assay [1] (IC50) was put at 19 nM.

On to `CCCCNC(=O)N(CC(C)C)C[C@H](O)[C@H](Cc1ccccc1)NC(=O)[C@H](CC(N)=O)NC(=O)OCc1ccccc1`, for which the inhibition in assay [2] was < 50%.

`CC(C)(C)NC(=O)N(Cc1ccccc1)C[C@@H](O)[C@H](Cc1ccccc1)NC(=O)[C@H](CC(N)=O)NC(=O)c1ccc2ccccc2n1` displayed an IC50 in assay [1] of 3 nM. The TD50 with CEM (Homo sapiens) was 700 µM.

Turning to `CNC(=O)N(C)C[C@H](O)[C@H](Cc1ccccc1)NC(=O)[C@H](CC(N)=O)NC(=O)OCc1ccccc1`, in assay [2], the inhibition was < 50%.

`C[C@@H](c1ccccc1)N(C[C@@H](O)[C@H](Cc1ccccc1)NC(=O)[C@H](CC(N)=O)NC(=O)OCc1ccccc1)C(=O)NC(C)(C)C` showed an IC50 in assay [1] of 5100 nM.

On to `CNC(=O)N(C)C[C@@H](O)[C@H](Cc1ccccc1)NC(=O)[C@H](CC(N)=O)NC(=O)OCc1ccccc1`, for which the inhibition in assay [2] was < 50%.

For `CC(C)CN(C[C@@H](O)[C@H](Cc1ccccc1)NC(=O)[C@H](CC(N)=O)NC(=O)OCc1ccccc1)C(=O)NC(C)(C)C`, the IC50 in assay [1] is 35 nM.
